Activity calls are given as the source filed them. No cut-off for these calls is given here.

The target in assay [1] is T1, Histone deacetylase 8 (Homo sapiens) (UniProt Q9BY41).
T1 sequence (whole entry): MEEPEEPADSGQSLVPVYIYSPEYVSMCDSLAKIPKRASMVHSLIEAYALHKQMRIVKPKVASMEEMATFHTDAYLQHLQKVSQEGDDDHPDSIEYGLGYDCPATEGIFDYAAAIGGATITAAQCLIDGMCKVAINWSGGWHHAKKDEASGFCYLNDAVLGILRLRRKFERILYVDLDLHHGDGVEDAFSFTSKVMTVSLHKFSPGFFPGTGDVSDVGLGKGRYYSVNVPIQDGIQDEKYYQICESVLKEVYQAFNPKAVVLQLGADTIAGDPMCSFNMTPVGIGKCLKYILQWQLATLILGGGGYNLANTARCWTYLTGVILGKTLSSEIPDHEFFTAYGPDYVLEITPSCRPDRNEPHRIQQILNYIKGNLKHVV
Kind of assay: Inhibition of recombinant human His6/SUMO-tagged HDAC8 expressed in Escherichia coli (BL21) DE3 pLysS assessed as residual activity at 50 uM using Boc-Lys(trifluoroacetyl)-AMC as substrate preincubated for 60 mins followed by substrate addition and measured after 60 mins by fluorescence assay relative to control. The following applies: time 120.0 min. In a few lines:
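20 μM Boc-Lys(trifluoroacetyl)-AMC was then added for 60 min at 30 °C, the reaction stopped with 1.7 μM SATFMK and developed with 0.4 mg/ml trypsin, and AMC fluorescence read at Ex 350/Em 450 nm. Triplicates; percent relative activity.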

In assay [2] the target is T2, Solute carrier family 2, facilitated glucose transporter member 4 (Homo sapiens, UniProt P14672).
T2 sequence (P14672 whole entry): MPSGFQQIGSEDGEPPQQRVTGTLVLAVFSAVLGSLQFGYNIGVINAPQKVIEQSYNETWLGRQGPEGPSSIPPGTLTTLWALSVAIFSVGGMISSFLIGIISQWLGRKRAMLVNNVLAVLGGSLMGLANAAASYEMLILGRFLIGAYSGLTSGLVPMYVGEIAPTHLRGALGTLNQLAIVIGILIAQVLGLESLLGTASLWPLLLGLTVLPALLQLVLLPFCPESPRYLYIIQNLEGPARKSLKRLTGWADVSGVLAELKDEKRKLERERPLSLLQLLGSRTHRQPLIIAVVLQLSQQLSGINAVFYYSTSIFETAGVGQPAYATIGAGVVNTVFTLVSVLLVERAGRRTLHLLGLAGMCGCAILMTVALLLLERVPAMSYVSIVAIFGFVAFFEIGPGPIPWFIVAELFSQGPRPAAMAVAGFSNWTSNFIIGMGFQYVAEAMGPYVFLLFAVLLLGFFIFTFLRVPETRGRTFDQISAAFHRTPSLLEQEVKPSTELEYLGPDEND
As to the kind of experiment: Inhibition of transport activity of human GLUT4 expressed in hexose transporter deficient W4000fgy1 erg4 yeast cells assessed as reduction in transporter-mediated [14C]-hexose uptake into cells measured after 10 mins by scintillation counting method. The assay is classed as cell-based. In a few lines:
(§1)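 GLUT1 (VW4000fgy1) or GLUT4 (VW4000fgy1erg4) hxt0 yeast were grown on maltose and then glucose and resuspended in PBS pH 7.4 at OD600 ~10. Compound was used at 0.1–100 μM, final 1% DMSO. Uptake of 5 mM 14C-glucose over 10 min was stopped with ice-cold quench buffer, filtered and counted by scintillation. IC50 was taken from dose-response curves of three independent measurements.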

Assay [3] deals with T3, Solute carrier family 2, facilitated glucose transporter member 1 (Homo sapiens) (UniProt P11166).
T3 sequence (whole entry): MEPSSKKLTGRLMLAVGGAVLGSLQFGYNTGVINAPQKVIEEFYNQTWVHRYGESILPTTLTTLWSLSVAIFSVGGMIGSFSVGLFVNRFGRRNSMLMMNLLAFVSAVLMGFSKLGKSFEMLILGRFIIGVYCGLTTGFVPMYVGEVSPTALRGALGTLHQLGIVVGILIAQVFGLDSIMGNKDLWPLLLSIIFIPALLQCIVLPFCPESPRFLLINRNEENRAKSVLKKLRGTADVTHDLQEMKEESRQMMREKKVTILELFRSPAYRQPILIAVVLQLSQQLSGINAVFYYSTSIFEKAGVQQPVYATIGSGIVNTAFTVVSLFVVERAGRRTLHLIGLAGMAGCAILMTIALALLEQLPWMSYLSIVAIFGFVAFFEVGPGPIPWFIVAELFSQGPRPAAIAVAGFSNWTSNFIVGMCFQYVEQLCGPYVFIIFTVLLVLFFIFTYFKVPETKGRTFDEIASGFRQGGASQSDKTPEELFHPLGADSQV
As to the kind of experiment: Inhibition of transport activity of human GLUT1 expressed in hexose transporter deficient VW4000fgy1 yeast cells assessed as reduction in transporter-mediated [14C]-hexose uptake into cells at 100 uM measured after 10 mins by scintillation counting method relative to control. The assay is classed as cell-based. In a few lines:
(§2)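 The hxt0 yeast strain expressing one human GLUT was grown at 30 °C and resuspended in PBS pH 7.4 at OD600 ~10. Uptake was started with 14C-glucose at 5 mM final (GLUT1, GLUT4) or 14C-fructose at 10 mM final (GLUT5). It was quenched after 10 min with ice-cold 0.1 M KPi/0.1 M LiCl pH 5.5, filtered and counted by scintillation. Compound at 100 μM with 1% DMSO; DMSO control and phloretin 200 μM (GLUT1/4) or MSNBA 100 μM (GLUT5) as references. Triplicates.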

Assay [4] has as its target T4, Solute carrier family 2, facilitated glucose transporter member 1 (Homo sapiens, UniProt P11166).
T4 sequence (P11166 whole entry): T3 sequence (whole entry)
Kind of assay: Inhibition of transport activity of human GLUT1 expressed in hexose transporter deficient VW4000fgy1 yeast cells assessed as reduction in transporter-mediated [14C]-hexose uptake into cells measured after 10 mins by scintillation counting method. The assay is classed as cell-based. In outline: as §1

The next assay relates to CCRF-CEM. As to the kind of experiment: Cytotoxicity against human CCRF-CEM cells assessed as reduction in cell viability measured after 48 hrs by Hoechst 33342/propidium iodide staining based imaging analysis. The assay is classed as functional. In outline: (§3)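 Cells were seeded at 10,000 per well (HS-27 at 3,000) in 10% FBS RPMI (leukemic lines) or DMEM (MDA-MB-231, HS-27). Compound in DMSO (1% v/v final) at 0.5–100 µM for 48 h. Hoechst 33342 and PI were added 2 h before automated imaging; dead cells were co-stained. Quadruplicates. CC50 was taken by linear interpolation between the two concentrations nearest 50% death.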

Assay [5] deals with T5, Solute carrier family 2, facilitated glucose transporter member 4 (Homo sapiens) (UniProt P14672).
T5 sequence (whole entry): T2 sequence (P14672 whole entry)
Kind of assay: Inhibition of transport activity of human GLUT4 expressed in hexose transporter deficient […] erg4 yeast cells assessed as reduction in transporter-mediated [14C]-hexose uptake into cells at 100 uM measured after 10 mins by scintillation counting method relative to control. The assay is classed as cell-based. In a few lines:
as §2

The next assay deals with KCL-22. Kind of assay: Cytotoxicity against human KCL-22 cells assessed as reduction in cell viability measured after 48 hrs by Hoechst 33342/propidium iodide staining based imaging analysis. The assay is classed as functional. In outline: as §3
The target of assay [6] is Histone deacetylase 4 (Homo sapiens) (UniProt P56524). As to the kind of experiment: Inhibition of recombinant human N-terminal GST-tagged HDAC4 (627 to end residues) expressed in baculovirus infected Sf9 insect cells assessed as residual activity at 50 uM using Boc-Lys(trifluoroacetyl)-AMC as substrate preincubated for 60 mins followed by substrate addition and measured after 60 mins by fluorescence assay relative to control. As to conditions: time 120.0 min.

The subject of another assay is K562. As to the kind of experiment: Cytotoxicity against human K562 cells assessed as reduction in cell viability measured after 48 hrs by Hoechst 33342/propidium iodide staining based imaging analysis. The assay is classed as functional. In outline: as §3
Assay [7] has as its target T6, Solute carrier family 2, facilitated glucose transporter member 5 (Homo sapiens) (UniProt P22732).
T6 sequence (whole entry): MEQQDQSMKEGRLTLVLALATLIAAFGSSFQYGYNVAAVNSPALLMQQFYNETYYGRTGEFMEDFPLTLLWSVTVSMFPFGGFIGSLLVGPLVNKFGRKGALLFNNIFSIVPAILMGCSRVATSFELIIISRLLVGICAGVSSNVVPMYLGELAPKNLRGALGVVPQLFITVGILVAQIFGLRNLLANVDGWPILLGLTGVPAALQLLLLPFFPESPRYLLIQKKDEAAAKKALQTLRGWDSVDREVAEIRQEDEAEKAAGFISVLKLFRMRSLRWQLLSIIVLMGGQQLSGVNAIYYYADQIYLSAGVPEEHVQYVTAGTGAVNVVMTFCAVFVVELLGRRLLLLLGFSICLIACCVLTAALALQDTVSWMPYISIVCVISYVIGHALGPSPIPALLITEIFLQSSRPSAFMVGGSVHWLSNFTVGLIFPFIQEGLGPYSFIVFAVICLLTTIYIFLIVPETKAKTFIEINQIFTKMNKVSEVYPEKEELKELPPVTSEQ
As to the kind of experiment: Inhibition of transport activity of human GLUT5 expressed in hexose transporter deficient VW4000 yeast cells assessed as reduction in transporter-mediated [14C]-fructose uptake into cells at 100 uM measured after 10 mins by scintillation counting method. The assay is classed as cell-based. In a few lines:
as §2

The target in the next assay is T7, Histone deacetylase 8 (Homo sapiens, UniProt Q9BY41).
T7 sequence (Q9BY41 whole entry): T1 sequence (whole entry)
As to the kind of experiment: Inhibition of recombinant human His6/SUMO-tagged HDAC8 expressed in Escherichia coli (BL21) DE3 pLysS using Boc-Lys(trifluoroacetyl)-AMC as substrate preincubated for 60 mins followed by substrate addition and measured after 60 mins by fluorescence assay.

Sequence of Histone deacetylase 4 (Homo sapiens) (P56524 whole entry): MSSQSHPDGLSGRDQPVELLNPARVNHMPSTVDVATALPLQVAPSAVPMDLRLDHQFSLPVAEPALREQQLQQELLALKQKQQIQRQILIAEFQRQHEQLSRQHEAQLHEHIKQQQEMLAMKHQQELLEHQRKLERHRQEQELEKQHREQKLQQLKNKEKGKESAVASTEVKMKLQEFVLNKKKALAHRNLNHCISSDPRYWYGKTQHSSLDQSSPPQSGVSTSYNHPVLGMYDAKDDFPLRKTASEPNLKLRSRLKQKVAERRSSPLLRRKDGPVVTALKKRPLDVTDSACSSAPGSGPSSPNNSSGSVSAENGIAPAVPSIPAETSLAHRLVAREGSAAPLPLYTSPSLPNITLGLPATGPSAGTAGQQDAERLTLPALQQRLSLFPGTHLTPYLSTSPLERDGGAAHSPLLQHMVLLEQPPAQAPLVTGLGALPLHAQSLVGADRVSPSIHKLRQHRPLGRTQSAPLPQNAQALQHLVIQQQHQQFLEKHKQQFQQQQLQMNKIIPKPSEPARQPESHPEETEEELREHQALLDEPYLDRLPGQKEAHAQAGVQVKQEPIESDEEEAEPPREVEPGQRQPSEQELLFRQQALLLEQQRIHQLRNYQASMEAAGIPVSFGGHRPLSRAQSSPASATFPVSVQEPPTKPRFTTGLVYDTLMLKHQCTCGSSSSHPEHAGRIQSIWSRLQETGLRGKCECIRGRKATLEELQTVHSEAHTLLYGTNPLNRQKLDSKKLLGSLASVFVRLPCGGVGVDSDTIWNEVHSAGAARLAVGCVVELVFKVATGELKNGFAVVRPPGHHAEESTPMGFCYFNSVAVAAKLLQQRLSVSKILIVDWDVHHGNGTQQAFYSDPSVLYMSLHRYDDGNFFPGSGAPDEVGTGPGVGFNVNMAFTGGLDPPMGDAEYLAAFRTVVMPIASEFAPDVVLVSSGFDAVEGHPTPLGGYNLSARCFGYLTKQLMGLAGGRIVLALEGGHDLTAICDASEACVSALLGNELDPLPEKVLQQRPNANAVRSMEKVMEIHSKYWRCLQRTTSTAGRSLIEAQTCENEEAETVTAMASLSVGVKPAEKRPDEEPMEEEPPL

Consider `Cc1cccc2sc(NC(=O)CN3C(=O)S/C(=C/c4ccco4)C3=O)nc12`, for which the Activity in assay [1] and in [6] was greater than 50% in each case. In addition, the 50% inhibitory concentration (IC50) turned out to be 123 µM in assay [2] and 72 µM in [4]. The inhibition in [3] and in [5] was greater than 50% in each case. Moreover, the CC50 with CCRF-CEM amounted to 96.8 µM; in the assay on KCL-22, 97 µM; in the assay with K562, 97.1 µM. In addition, the inhibition result in [7] was “inactive”.
Turning to `O=C(CN1C(=O)S/C(=C/c2ccco2)C1=O)Nc1ccc([N+](=O)[O-])cc1`, the Activity in [1] is 17%; in [6], greater than 50%. Also, the inhibition result in [7] is “inactive”. Also, the IC50 on Histone deacetylase 8 turned out to be 13 µM.
